From article PMC4180501 (Biochimica et biophysica acta, 2012)
Residue numbers refer to the chain shown, from its start.

Assays:
GK-WT [1] = biological target: T1, GK-WT (Homo sapiens, UniProt P35557); experiment: DSC thermal denaturation
T1 sequence (P35557 1-465): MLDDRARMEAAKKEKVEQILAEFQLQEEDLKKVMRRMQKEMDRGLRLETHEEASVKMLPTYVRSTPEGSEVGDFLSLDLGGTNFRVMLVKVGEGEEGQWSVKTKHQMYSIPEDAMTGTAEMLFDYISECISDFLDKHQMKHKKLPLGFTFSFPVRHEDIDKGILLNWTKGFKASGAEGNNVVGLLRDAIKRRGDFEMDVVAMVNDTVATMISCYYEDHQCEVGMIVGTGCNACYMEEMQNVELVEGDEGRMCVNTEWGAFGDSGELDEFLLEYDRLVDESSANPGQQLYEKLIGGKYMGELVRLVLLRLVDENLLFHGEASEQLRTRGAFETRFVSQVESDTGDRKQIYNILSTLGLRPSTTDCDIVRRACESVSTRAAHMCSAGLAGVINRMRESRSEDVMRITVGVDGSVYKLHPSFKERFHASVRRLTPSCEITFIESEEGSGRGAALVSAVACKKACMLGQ
How it was run: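 Wild-type recombinant human GK was run by DSC at 0.3 mg/ml (6 µM) in 5 mM phosphate, 100 mM KCl, pH 7.3, in buffer or 20% glycerol, with glucose up to 300 mM. The scan was 0.25 degree/min against a protein-free reference. Tm was plotted against glucose and fit to a hyperbola for EC50. Unfolding rate constant used k=vCp/(Qt−Q) to derive activation energy.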

GK-W99 (W167F/W257F) [2] = biological target: T2, GK-W99 (W167F/W257F) (Homo sapiens, UniProt P35557, W167F/W257F); experiment: DSC thermal denaturation; conditions: W-99 in buffer, 300 mM D-glucose
T2 sequence (P35557 1-465 W167F/W257F): T1 sequence (P35557 1-465) with W167F, W257F
How it was run: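 Samples were degassed and scanned by DSC at 0.25 degree/min against a reference holding everything except protein. Tm and calorimetric ΔH were taken by integrating the Cp-vs-temperature thermogram; Cpm is the apparent heat capacity at the maximum.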

GK-WT [3] = biological target: T1, GK-WT; experiment: Urea unfolding/refolding of GK by tryptophan fluorescence; conditions: 20°C, pH 7.3
How it was run: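 GK-WT unfolding was followed by urea titration in 20 mM PO4, 50 mM KCl, 1 mM EDTA, 1 mM DTT, pH 7.3, 20 °C, ± 20% glycerol, ± 300 mM glucose. I320/I360 was read at 295 nm excitation, and ΔGu(H2O) came from a two-state fit. Reversibility was tested after 30 min in 4 or 8 M urea, then dialysis, by restoration of the spectrum and glucose response.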

GK-W99 (W167F/W257F) [4] = biological target: T2, GK-W99 (W167F/W257F); experiment: NADP+-coupled spectrophotometric kinetic assay; assay type: biochemical; conditions: W-99, no GKA
How it was run: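 Recombinant human β-cell glucokinase single-Trp variant, expressed in E. coli as a GST fusion and sequence-verified. Catalytic parameters came from an NADP+-coupled spectrophotometric assay run with or without 30% glycerol. Hill coefficient and glucose S0.5 were obtained by fitting v/Vmax = [glucose]^H/(K′+[glucose]^H), with […].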

GK-W99 (W167F/W257F) [5] = biological target: T2, GK-W99 (W167F/W257F); experiment: D-glucose binding by tryptophan fluorescence titration; conditions: W-99, no GKA
[6] = GK-WT in 20% glycerol, 300 mM D-glucose
[7] = GK-WT in buffer, 300 mM D-glucose
[8] = GK-WT, 20% glycerol, 7.5 mM D-glucose
[9] = GK-WT, 20% glycerol, 50 mM D-glucose
[10] = GK-WT, 20% glycerol, 100 mM D-glucose
[11] = GK-WT, 20% glycerol, 200 mM D-glucose
[12] = GK-WT, buffer, 7.5 mM D-glucose
[13] = GK-WT, buffer, 100 mM D-glucose
[14] = GK-WT, buffer, 200 mM D-glucose

OC[C@H]1OC(O)[C@H](O)[C@@H](O)[C@@H]1O (stereo partly drawn) [D-glucose]
EC50 (GK-WT [1]; EC50 of glucose dependency of heat capacity (Cp), 20% glycerol, hyperbolic fit): 35 mM | Cp^m (GK-WT [1]; [6]): 222.2 kJ/mol/°C | ΔH thermal denaturation (GK-WT [1]; [6]): 169 kcal/mol | Tm (GK-WT [1]; GK-WT in 20% glycerol, 300 mM D-glucose, DSC): 56.9 °C | Cp^m (GK-WT [1]; [7]): 130.5 kJ/mol/°C | ΔH thermal denaturation (GK-WT [1]; [7]): 135 kcal/mol | Tm (GK-WT [1]; GK-WT in buffer, 300 mM D-glucose, DSC): 52.2 °C | Cp^m (GK-WT [1]; [8]): 148.1 kJ/mol/°C | Ea thermal denaturation (GK-WT [1]; [8]): 175.3 kcal/mol | Tm (GK-WT [1]; [8]): 52.6 °C | Cp^m (GK-WT [1]; [9]): 186.2 kJ/mol/°C | Ea thermal denaturation (GK-WT [1]; [9]): 190.1 kcal/mol | Tm (GK-WT [1]; [9]): 54.8 °C | Cp^m (GK-WT [1]; [10]): 196.2 kJ/mol/°C | Ea thermal denaturation (GK-WT [1]; [10]): 193.6 kcal/mol | Tm (GK-WT [1]; [10]): 55.5 °C | Cp^m (GK-WT [1]; [11]): 212.5 kJ/mol/°C | Ea thermal denaturation (GK-WT [1]; [11]): 190.1 kcal/mol | Tm (GK-WT [1]; [11]): 56.3 °C | Ea thermal denaturation (GK-WT [1]; GK-WT, 20% glycerol, 300 mM D-glucose): 189.3 kcal/mol | Cp^m (GK-WT [1]; [12]): 63.2 kJ/mol/°C | Ea thermal denaturation (GK-WT [1]; [12]): 120 kcal/mol | Tm (GK-WT [1]; [12]): 48.0 °C | Cp^m (GK-WT [1]; GK-WT, buffer, 25 mM D-glucose): 90.8 kJ/mol/°C | Ea thermal denaturation (GK-WT [1]; GK-WT, buffer, 25 mM D-glucose): 134.4 kcal/mol | Tm (GK-WT [1]; GK-WT, buffer, 25 mM D-glucose): 49.5 °C | Cp^m (GK-WT [1]; GK-WT, buffer, 50 mM D-glucose): 101.7 kJ/mol/°C | Ea thermal denaturation (GK-WT [1]; GK-WT, buffer, 50 mM D-glucose): 137.5 kcal/mol | Tm (GK-WT [1]; GK-WT, buffer, 50 mM D-glucose): 50.0 °C | Cp^m (GK-WT [1]; [13]): 109.6 kJ/mol/°C | Ea thermal denaturation (GK-WT [1]; [13]): 136 kcal/mol | Tm (GK-WT [1]; [13]): 50.9 °C | Cp^m (GK-WT [1]; [14]): 128.4 kJ/mol/°C | Ea thermal denaturation (GK-WT [1]; [14]): 140.3 kcal/mol | Tm (GK-WT [1]; [14]): 52.2 °C | Ea thermal denaturation (GK-WT [1]; GK-WT, buffer, 300 mM D-glucose): 137 kcal/mol | Cp^m (GK-W99 (W167F/W257F) [2]): 100.8 kJ/mol/°C | ΔH thermal denaturation (GK-W99 (W167F/W257F) [2]): 102 kcal/mol | Tm (GK-W99 (W167F/W257F) [2]; DSC): 49.6 °C | ΔGu(H2O) of urea denaturation (GK-WT [3]; GK-WT in 20% glycerol with 300 mM D-glucose): 2.87 kcal/mol | ΔGu(H2O) of urea denaturation (GK-WT [3]; GK-WT in buffer with 300mM D-glucose): 2.48 kcal/mol | Glucose S0.5 (GK-W99 (W167F/W257F) [4]; 30% glycerol): 6.53 mM | kcat (GK-W99 (W167F/W257F) [4]; 30% glycerol): 6.10 s⁻¹ | kcat/S0.5 (GK-W99 (W167F/W257F) [4]; 30% glycerol): 930 M⁻¹ s⁻¹ | nH (Hill coefficient towards glucose) (GK-W99 (W167F/W257F) [4]; 30% glycerol): 1.52 | Glucose S0.5 (GK-W99 (W167F/W257F) [4]; no glycerol): 21.0 mM | kcat (GK-W99 (W167F/W257F) [4]; no glycerol): 8.47 s⁻¹ | kcat/S0.5 (GK-W99 (W167F/W257F) [4]; no glycerol): 400 M⁻¹ s⁻¹ | nH (Hill coefficient towards glucose) (GK-W99 (W167F/W257F) [4]; no glycerol): 1.24 | Kd (GK-W99 (W167F/W257F) [5]; 20% glycerol): 4.06 mM | Kd (GK-W99 (W167F/W257F) [5]; no glycerol): 18.8 mM
